Test results as given in ChEMBL document CHEMBL1143425, “Paradoxical growth effect of caspofungin observed on biofilms and planktonic cells of five different Candida species” (2007).
Calls of active or inactive are those of the source.

Experiments:
[1] = system: Candida orthopsilosis; test: Antimicrobial activity against Candida orthopsilosis BR-A39 grown as biofilm assessed as concentration producing paradoxical growth after 48 hrs by XTT reduction assay; type: functional
Summary of the method: (§1)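 Sabouraud-grown cells were shaken overnight (18 h, 120 rpm, 35°C) in RPMI 1640 with MOPS at pH 7.0, then washed and set at ~1 × 10^7 cells/ml. Attachment lasted 1.5 h at 37°C, and growth ran 24 h before challenge. Caspofungin was added in RPMI at 2–1,024 μg/ml (10 doublings) for 48 h at 35°C with shaking. XTT-menadione was read at 490 nm after 1 h at 35°C in the dark, with blank wells subtracted. MIC was taken as 50% reduction versus drug-free wells, and PG as >50% of control above MIC. Assays were run in duplicate.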

[2] = system: Candida orthopsilosis; test: Antimicrobial activity against Candida orthopsilosis BR-A33 grown as planktonic cell assessed as paradoxical growth after 48 hrs by XTT reduction assay; type: functional, organism-based
Summary of the method: (§2)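 Planktonic cells were tested by CLSI M27-A2 broth microdilution with caspofungin in water, incubated 48 h. XTT-menadione was added to each well, plates were held 1 h at 35°C in the dark and centrifuged, and supernatant absorbance was read at 490 nm. MIC was defined as 50% decrease in metabolic activity versus drug-free control. PG was defined as ≥20% of control activity at concentrations above MIC.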

[3] = system: Candida albicans; test: Effect on morphology in Candida albicans grown as biofilm assessed as inhibition of hyphae and pseudohyphae at 32 ug/ml after 48 hrs; type: functional, organism-based
Summary of the method: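 Biofilms formed in RPMI 1640 wells were exposed to caspofungin for 48 h and compared with drug-free control wells. Wells were examined in the plate under an inverted light microscope at ×200 and photographed.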

[4] = system: Candida tropicalis; test: Antimicrobial activity against Candida tropicalis BR-A9 grown as planktonic cell after 48 hrs by XTT reduction assay; type: functional
Summary of the method: (§3)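 Planktonic broth microdilution followed CLSI M27-A2, with caspofungin dissolved in water. After 48 h, XTT-menadione was added to the wells and plates were kept 1 h at 35°C in the dark. Plates were then centrifuged and supernatant A490 was read. MIC was the lowest concentration giving a 50% decrease in metabolic activity versus drug-free control. Paradoxical growth was defined as ≥20% of control activity above the MIC.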

[5] = system: Candida parapsilosis; test: Antimicrobial activity against Candida parapsilosis BR-A27 grown as planktonic cell assessed as paradoxical growth after 48 hrs by XTT reduction assay; type: functional, organism-based
Summary of the method: (§4)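 Planktonic broth microdilution followed CLSI M27-A2, with caspofungin dissolved in water. After 48 h, XTT-menadione was added to each well and plates were incubated 1 h at 35°C in the dark. Cells were pelleted by centrifugation and the supernatant was read at 490 nm. MIC was the lowest concentration giving a 50% drop in metabolic activity versus the drug-free control. PG was ≥20% of drug-free activity above the MIC.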

[6] = system: Candida metapsilosis; test: Antimicrobial activity against Candida metapsilosis BR-A44 grown as biofilm after 48 hrs by XTT reduction assay; type: functional; conditions: Lodderomyces metapsilosis; summary of the method: as §1
[7] = system: Candida orthopsilosis; test: Antimicrobial activity against Candida orthopsilosis BR-A38 grown as planktonic cell assessed as concentration producing paradoxical growth after 48 hrs by XTT reduction assay; type: functional; summary of the method: as §2
[8] = system: Candida orthopsilosis; test: Antimicrobial activity against Candida orthopsilosis BR-A37 grown as planktonic cell after 48 hrs by XTT reduction assay; type: functional; conditions: Lodderomyces orthopsilosis; summary of the method: as §3
[9] = system: Candida tropicalis; test: Effect on morphology in Candida tropicalis grown as planktonic cells assessed as rounding and clumping at 8 ug/ml after 48 hrs; type: functional, organism-based
Summary of the method: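 Clinical isolates were tested by CLSI M27-A2 broth microdilution with caspofungin dissolved in sterile water. After 48 h incubation, cells were taken from drug-containing and drug-free control wells. They were examined by light microscopy at ×400 for hyphae or pseudohyphae, rounding or clumping, and enlarged globose cells.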

[10] = system: Candida orthopsilosis; test: Antimicrobial activity against Candida orthopsilosis BR-A33 grown as biofilm after 48 hrs by XTT reduction assay; type: functional; conditions: Lodderomyces orthopsilosis
Summary of the method: (§5)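 Isolates were grown on Sabouraud agar (30°C, 24 h), then overnight in RPMI 1640 with MOPS, pH 7.0, at 35°C with shaking. Cells were washed and set to ~1 × 10^7 cells/ml, attached 1.5 h at 37°C, and grown 24 h. Biofilms were then exposed to caspofungin in 10 twofold dilutions (2–1,024 μg/ml) for 48 h at 35°C with shaking. Read-out was XTT-menadione, 1 h, 35°C, dark, A490, cell-free blank subtracted. MIC was the 50% drop in activity versus drug-free control. Tested in duplicate.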

[11] = system: Candida orthopsilosis; test: Antimicrobial activity against Candida orthopsilosis BR-A34 grown as biofilm assessed as concentration producing paradoxical growth after 48 hrs by XTT reduction assay; type: functional; summary of the method: as §1
[12] = system: Candida albicans; test: Effect on morphology in Candida albicans grown as planktonic cells assessed as rounding and clumping at 16 ug/ml after 48 hrs; type: functional, organism-based
Summary of the method: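 Cells were taken from caspofungin-containing and drug-free wells of the planktonic broth microdilution test after 48 h. They were examined by light microscopy at ×400.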

[13] = system: Candida orthopsilosis; test: Antimicrobial activity against Candida orthopsilosis BR-A34 grown as planktonic cell after 48 hrs by XTT reduction assay; type: functional; conditions: Lodderomyces orthopsilosis; summary of the method: as §2
[14] = system: Candida albicans; test: Antimicrobial activity against Candida albicans BR-A2 grown as planktonic cell assessed as concentration producing paradoxical growth after 48 hrs by XTT reduction assay; type: functional; summary of the method: as §2
[15] = system: Candida parapsilosis; test: Antimicrobial activity against Candida parapsilosis 22019 grown as planktonic cell assessed as paradoxical growth after 48 hrs by XTT reduction assay; type: functional; summary of the method: as §4
[16] = system: Candida parapsilosis; test: Antimicrobial activity against Candida parapsilosis BR-A30 grown as planktonic cell assessed as paradoxical growth after 48 hrs by XTT reduction assay; type: functional, organism-based; summary of the method: as §4
[17] = system: Candida albicans; test: Antimicrobial activity against Candida albicans BR-A7 grown as biofilm after 48 hrs by XTT reduction assay; type: functional; summary of the method: as §5
[18] = system: Candida metapsilosis; test: Antimicrobial activity against Candida metapsilosis BR-A41 grown as planktonic cell assessed as paradoxical growth after 48 hrs by XTT reduction assay; type: functional, organism-based; summary of the method: as §2
[19] = system: Candida tropicalis; test: Antimicrobial activity against Candida tropicalis BR-A18 grown as planktonic cell assessed as paradoxical growth after 48 hrs by XTT reduction assay; type: functional, organism-based; summary of the method: as §4
[20] = system: Candida albicans; test: Antimicrobial activity against Candida albicans BR-A1 grown as planktonic cell assessed as paradoxical growth after 48 hrs by XTT reduction assay; type: functional, organism-based; summary of the method: as §2
[21] = system: Candida albicans; test: Antimicrobial activity against Candida albicans BR-A7 grown as planktonic cell assessed as paradoxical growth after 48 hrs by XTT reduction assay; type: functional, organism-based; summary of the method: as §2
[22] = system: Candida albicans; test: Antimicrobial activity against Candida albicans BR-A7 grown as biofilm assessed as concentration producing paradoxical growth after 48 hrs by XTT reduction assay; type: functional; summary of the method: as §1
[23] = system: Candida orthopsilosis; test: Antimicrobial activity against Candida orthopsilosis BR-A39 grown as biofilm after 48 hrs by XTT reduction assay; type: functional; conditions: Lodderomyces orthopsilosis; summary of the method: as §5
[24] = system: Candida metapsilosis; test: Antimicrobial activity against Candida metapsilosis BR-A42 grown as planktonic cell after 48 hrs by XTT reduction assay; type: functional; conditions: Lodderomyces metapsilosis; summary of the method: as §2
[25] = system: Candida parapsilosis; test: Antimicrobial activity against Candida parapsilosis 22019 grown as planktonic cell after 48 hrs by XTT reduction assay; type: functional; conditions: Lodderomyces parapsilosis, 22019, 48 h; summary of the method: as §3

CC[C@H](C)C[C@H](C)CCCCCCCCC(=O)N[C@H]1C[C@@H](O)[C@@H](NCCN)NC(=O)[C@@H]2[C@@H](O)CCN2C(=O)[C@H]([C@H](O)CCN)NC(=O)[C@H]([C@H](O)[C@@H](O)c2ccc(O)cc2)NC(=O)[C@@H]2C[C@@H](O)CN2C(=O)[C@H]([C@@H](C)O)NC1=O [CASPOFUNGIN]
inactive: Activity [2] | Activity [5] | Activity [16] | Activity [18]
8 µg/mL: Activity [15]
1 mg/L: MIC [4] | MIC [13] | MIC [24]
32 µg/mL: Activity [1] | Activity [11]
active: Activity [3] | Activity [9] | Activity [12] | Activity [19] | Activity [20] | Activity [21]
2 mg/L: MIC [6] | MIC [8] | MIC [10] | MIC [17] | MIC [23] | MIC [25]
16 µg/mL: Activity [7] | Activity [14] | Activity [22]
